# According to ChEMBL document CHEMBL1629690, “Development of hexadecyloxypropyl tenofovir (CMX157) for treatment of infection caused by wild-type and nucleoside/nucleotide-resistant HIV” (Antimicrob Agents Chemother, 2010):
# Key:
# [1] = system: Human immunodeficiency virus 1; assay: Antiviral activity against HIV1 isolate 056 expressing wild type reverse transcriptase gene by phenosense assay; assay type: functional, organism-based; conditions: Human immunodeficiency virus 1, isolate 056
# Procedure, shortened: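 In the PhenoSense recombinant virus assay, virus was tested against increasing drug concentrations. EC50 came from the inhibition curve and was compared with a drug-sensitive reference virus.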
# [2] = system: Human immunodeficiency virus 1; assay: Antiviral activity against HIV1 isolate 058 harboring reverse transcriptase M41L/D67N/K70R/L210W/T215F/K219Q mutant gene by phenosense assay; assay type: functional, organism-based; conditions: Human immunodeficiency virus 1, isolate 058
# Procedure, shortened: (§1)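 Recombinant-virus PhenoSense HIV assay run on a panel of 30 NRTI-resistant HIV-1 mutants and two wild-type viruses. Each virus is tested across increasing drug concentrations to give an inhibition curve and EC50. Fold change is the test recombinant EC50 divided by the EC50 of the drug-sensitive wild-type reference virus.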
# [3] = system: Human immunodeficiency virus 1; assay: Antiviral activity against HIV1 isolate 060 harboring reverse transcriptase M41L/D67N/K70R/L210W/T215Y/K219E mutant gene by phenosense assay; assay type: functional, organism-based; conditions: Human immunodeficiency virus 1, isolate 060; procedure, shortened: as §1
# [4] = system: Human immunodeficiency virus 1; assay: Antiviral activity against HIV1 isolate 063 harboring reverse transcriptase M41L/D67N/K70R/M184V/L210W/T215Y/K219E mutant gene by phenosense assay; assay type: functional, organism-based; conditions: Human immunodeficiency virus 1, isolate 063; procedure, shortened: as §1
# [5] = system: Human immunodeficiency virus 1; assay: Antiviral activity against HIV1 isolate 069 harboring reverse transcriptase D67E/T69SSG/V75M/M184V/L210W/T215Y mutant gene by phenosense assay; assay type: functional, organism-based; conditions: Human immunodeficiency virus 1, isolate 069; procedure, shortened: as §1
# [6] = system: Human immunodeficiency virus 1; assay: Antiviral activity against HIV1 isolate 166 harboring reverse transcriptase L74V mutant gene obtained as site-directed mutant of NL4-3 by phenosense assay; assay type: functional, organism-based; conditions: Human immunodeficiency virus 1, isolate 166; procedure, shortened: as §1
# [7] = system: Human immunodeficiency virus 1; assay: Antiviral activity against HIV1 isolate 174 harboring reverse transcriptase M184V mutant gene obtained as site-directed mutant of NL4-3 by phenosense assay; assay type: functional, organism-based; conditions: Human immunodeficiency virus 1, isolate 174; procedure, shortened: as §1
# [8] = system: Human immunodeficiency virus 1; assay: Antiviral activity against HIV1 isolate 180 harboring reverse transcriptase K65R mutant gene obtained as site-directed mutant of NL4-3 by phenosense assay; assay type: functional, organism-based; conditions: Human immunodeficiency virus 1, isolate 180; procedure, shortened: as §1
# [9] = system: Human immunodeficiency virus 1; assay: Antiviral activity against HIV1 isolate 188 harboring reverse transcriptase T215Y/M184V mutant gene by phenosense assay; assay type: functional, organism-based; conditions: Human immunodeficiency virus 1, isolate 188; procedure, shortened: as §1
# [10] = system: Human immunodeficiency virus 1; assay: Antiviral activity against HIV1 isolate 192 harboring reverse transcriptase M41L/T215Y mutant gene by phenosense assay; assay type: functional, organism-based; conditions: Human immunodeficiency virus 1, isolate 192; procedure, shortened: as §1
# [11] = system: Human immunodeficiency virus 1; assay: Antiviral activity against HIV1 isolate 194 harboring reverse transcriptase M41L/T215Y/M184V mutant gene by phenosense assay; assay type: functional, organism-based; conditions: Human immunodeficiency virus 1, isolate 194; procedure, shortened: as §1
# [12] = system: Human immunodeficiency virus 1; assay: Antiviral activity against HIV1 isolate 200 harboring reverse transcriptase M41L/L210W/T215Y mutant gene by phenosense assay; assay type: functional, organism-based; conditions: Human immunodeficiency virus 1, isolate 200; procedure, shortened: as §1
# [13] = system: Human immunodeficiency virus 1; assay: Antiviral activity against HIV1 isolate 201 harboring reverse transcriptase M41L/L210W/T215Y mutant gene by phenosense assay; assay type: functional, organism-based; conditions: Human immunodeficiency virus 1, isolate 201; procedure, shortened: as §1
# [14] = system: Human immunodeficiency virus 1; assay: Antiviral activity against HIV1 isolate 203 harboring reverse transcriptase M41L/L210W/T215Y/M184V mutant gene by phenosense assay; assay type: functional, organism-based; conditions: Human immunodeficiency virus 1, isolate 203
# Procedure, shortened: (§2)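 PhenoSense HIV recombinant virus assay: patient-derived HIV-1 with major NRTI resistance mutations tested against increasing drug concentrations to give inhibition curves. EC50 is the concentration giving 50% inhibition. Fold change is the test recombinant EC50 divided by the EC50 of a drug-sensitive wild-type reference virus. Panel of 30 NRTI-resistant isolates plus two wild-type viruses.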
# [15] = system: Human immunodeficiency virus 1; assay: Antiviral activity against HIV1 isolate 204 harboring reverse transcriptase M41L/L210W/T215Y/M184V mutant gene by phenosense assay; assay type: functional, organism-based; conditions: Human immunodeficiency virus 1, isolate 204; procedure, shortened: as §2
# [16] = system: Human immunodeficiency virus 1; assay: Antiviral activity against HIV1 isolate 206 harboring reverse transcriptase D67N/K70R mutant gene by phenosense assay; assay type: functional, organism-based; conditions: Human immunodeficiency virus 1, isolate 206; procedure, shortened: as §2
# [17] = system: Human immunodeficiency virus 1; assay: Antiviral activity against HIV1 isolate 211 harboring reverse transcriptase D67N/K70R/T215F/K219E/M184V mutant gene by phenosense assay; assay type: functional, organism-based; conditions: Human immunodeficiency virus 1, isolate 211; procedure, shortened: as §2
# [18] = system: Human immunodeficiency virus 1; assay: Antiviral activity against HIV1 isolate 212 harboring reverse transcriptase L210W/T215Y mutant gene by phenosense assay; assay type: functional, organism-based; conditions: Human immunodeficiency virus 1, isolate 212; procedure, shortened: as §2
# [19] = system: Human immunodeficiency virus 1; assay: Antiviral activity against HIV1 isolate 217 harboring reverse transcriptase D67N/K70E/M184V mutant gene by phenosense assay; assay type: functional, organism-based; conditions: Human immunodeficiency virus 1, isolate 217; procedure, shortened: as §2
# [20] = system: Human immunodeficiency virus 1; assay: Antiviral activity against HIV1 isolate 220 harboring reverse transcriptase K70E/M184V mutant gene by phenosense assay; assay type: functional, organism-based; conditions: Human immunodeficiency virus 1, isolate 220; procedure, shortened: as §2
# [21] = system: Human immunodeficiency virus 1; assay: Antiviral activity against HIV1 isolate 061 harboring reverse transcriptase M41L/D67N/K70R/M184V/L210W/T215Y/K219E mutant gene by phenosense assay relative to wild type; assay type: functional; procedure, shortened: as §1
# [22] = system: Human immunodeficiency virus 1; assay: Antiviral activity against HIV1 isolate 063 harboring reverse transcriptase M41L/D67N/K70R/M184V/L210W/T215Y/K219E mutant gene by phenosense assay relative to wild type; assay type: functional; procedure, shortened: as §1
# [23] = system: Human immunodeficiency virus 1; assay: Antiviral activity against HIV1 isolate 069 harboring reverse transcriptase D67E/T69SSG/V75M/M184V/L210W/T215Y mutant gene by phenosense assay relative to wild type; assay type: functional; procedure, shortened: as §1
# [24] = system: Human immunodeficiency virus 1; assay: Antiviral activity against HIV1 isolate 070 harboring reverse transcriptase 65R/S68G mutant gene by phenosense assay relative to wild type; assay type: functional; procedure, shortened: as §1
# [25] = system: Human immunodeficiency virus 1; assay: Antiviral activity against HIV1 isolate 153 harboring reverse transcriptase L74V mutant gene by phenosense assay relative to wild type; assay type: functional; procedure, shortened: as §1
# [26] = system: Human immunodeficiency virus 1; assay: Antiviral activity against HIV1 isolate 157 harboring reverse transcriptase L74V/M184V mutant gene by phenosense assay relative to wild type; assay type: functional; procedure, shortened: as §1
# [27] = system: Human immunodeficiency virus 1; assay: Antiviral activity against HIV1 isolate 160 harboring reverse transcriptase S68G/V75(I/T)/F77L/Y115F/F116Y /Q151M mutant gene by phenosense assay relative to wild type; assay type: functional; procedure, shortened: as §1
# [28] = system: Human immunodeficiency virus 1; assay: Antiviral activity against HIV1 isolate 162 harboring reverse transcriptase A62V/V75I/F77L/Y115F/F116Y/Q151M/M184V mutant gene by phenosense assay relative to wild type; assay type: functional; procedure, shortened: as §1
# [29] = system: Human immunodeficiency virus 1; assay: Antiviral activity against HIV1 isolate 166 harboring reverse transcriptase L74V mutant gene obtained as site-directed mutant of NL4-3 by phenosense assay relative to wild type; assay type: functional; procedure, shortened: as §1
# [30] = system: Human immunodeficiency virus 1; assay: Antiviral activity against HIV1 isolate 174 harboring reverse transcriptase M184V mutant gene obtained as site-directed mutant of NL4-3 by phenosense assay relative to wild type; assay type: functional; procedure, shortened: as §1
# [31] = system: Human immunodeficiency virus 1; assay: Antiviral activity against HIV1 isolate 194 harboring reverse transcriptase M41L/T215Y/M184V mutant gene by phenosense assay relative to wild type; assay type: functional; procedure, shortened: as §1
# [32] = system: Human immunodeficiency virus 1; assay: Antiviral activity against HIV1 isolate 203 harboring reverse transcriptase M41L/L210W/T215Y/M184V mutant gene by phenosense assay relative to wild type; assay type: functional; procedure, shortened: as §2
# [33] = system: Human immunodeficiency virus 1; assay: Antiviral activity against HIV1 isolate 206 harboring reverse transcriptase D67N/K70R mutant gene by phenosense assay relative to wild type; assay type: functional; procedure, shortened: as §2
# [34] = system: Human immunodeficiency virus 1; assay: Antiviral activity against HIV1 isolate 217 harboring reverse transcriptase D67N/K70E/M184V mutant gene by phenosense assay relative to wild type; assay type: functional; procedure, shortened: as §2
smiles,measurement,setting,value
Nc1nc(NC2CC2)c2ncn([C@H]3C=C[C@@H](CO)C3)c2n1 [ABACAVIR],EC50,[1],1.5 µM
same,EC50,[2],7.9 µM
same,EC50,[3],11 µM
same,EC50,[4],14 µM
same,EC50,[5],47 µM
same,EC50,[6],3.3 µM
same,EC50,[7],4.7 µM
same,EC50,[8],4.6 µM
same,EC50,[9],7.6 µM
same,EC50,[10],3.4 µM
same,EC50,[11],9.6 µM
same,EC50,[12],5 µM
same,EC50,[13],4.2 µM
same,EC50,[14],8.2 µM
same,EC50,[15],8.9 µM
same,EC50,[16],2.5 µM
same,EC50,[17],7.7 µM
same,EC50,[18],3.6 µM
same,EC50,[19],5.1 µM
same,EC50,[20],10 µM
same,fold change (FC),[21],9.1
same,fold change (FC),[22],7.9
same,fold change (FC),[23],26
same,fold change (FC),[24],3.2
same,fold change (FC),[25],1.9
same,fold change (FC),[26],5.2
same,fold change (FC),[27],19
same,fold change (FC),[28],>29
same,fold change (FC),[29],1.9
same,fold change (FC),[30],2.6
same,fold change (FC),[31],5.4
same,fold change (FC),[32],4.6
same,fold change (FC),[33],1.4
same,fold change (FC),[34],2.9
Cc1cn([C@H]2C[C@H](N=[N+]=[N-])[C@@H](CO)O2)c(=O)[nH]c1=O [ZIDOVUDINE],EC50,[2],9.6 µM
same,EC50,[3],16 µM
same,EC50,[4],1.6 µM
same,EC50,[5],8.7 µM
same,EC50,[6],0.014 µM
same,EC50,[7],0.009 µM
same,EC50,[8],0.014 µM
same,EC50,[9],0.071 µM
same,EC50,[10],0.56 µM
same,EC50,[11],0.18 µM
same,EC50,[12],2.7 µM
same,EC50,[13],2.7 µM
same,EC50,[14],0.087 µM
same,EC50,[15],0.11 µM
same,EC50,[16],0.77 µM
same,EC50,[17],0.19 µM
same,EC50,[18],0.21 µM
same,EC50,[19],0.004 µM
same,EC50,[20],0.004 µM
same,fold change (FC),[21],58
same,fold change (FC),[22],59
same,fold change (FC),[23],320
same,fold change (FC),[24],0.44
same,fold change (FC),[25],0.41
same,fold change (FC),[26],0.22
same,fold change (FC),[27],93
same,fold change (FC),[28],150
same,fold change (FC),[29],0.5
same,fold change (FC),[30],0.34
same,fold change (FC),[31],6.5
same,fold change (FC),[32],3.2
same,fold change (FC),[33],28
same,fold change (FC),[34],0.15
